These results are taken from PubChem BioAssay AID602425 (Sanford-Burnham Center for Chemical Genomics, 2012).

In the assay the target is glucose-6-phosphate dehydrogenase-6-phosphogluconolactonase (PfGluPho) [Plasmodium falciparum 3D7]. Briefly: inhibition of P. falciparum G6PD rate – biochemical, kinetic direct NADPH detection, set 3, orthogonal assay for PfG6PD antimalarial inhibitor project, SAR follow-up (AID 602425). To be noted: recombinant PfG6PDH, direct NADPH fluorescence kinetic. An outline of the steps:
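Test system: PfG6PDH, the glucose-6-phosphate dehydrogenase of Plasmodium falciparum | Quantity: PfG6PDH at 0.2 µg/mL final | Also added: Glucose-6-phosphate 20 µM plus NADP 3 µM, final amounts | Dosing: Test compounds in dose-response series | Timing: Fluorescence reads repeated every 5 min | Detection: NADPH fluorescence, 340 nm excitation, 450 nm emission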

The source made the active and inactive calls.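 Rule for the calls: active = IC50 of 80 µM or lower; inactive = the rest.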

Regarding `O=C(NC[C@H]1CCCN1)c1ccc2c(c1)NC(=O)c1ccccc1S2`, the IC50 is 40.3 µM.

Take `O=C(NCC1CCCCN1)c1ccc2c(c1)NC(=O)c1ccccc1S2` (configuration not stated): the IC50 is 41.4 µM.

Consider `CCCCCCN1CCCC1CNC(=O)c1ccc2c(c1)NC(=O)c1ccccc1S2` (configuration not stated), for which the concentration for half-maximal inhibition (IC50) was 42.2 µM.

Regarding `CCN1CCC[C@@H]1CNC(=O)c1ccc2c(c1)NC(=O)c1ccc(F)cc1S2`, the IC50 is 4.34 µM.

For `CN1CCCC1CNC(=O)c1ccc2c(c1)NC(=O)c1ccccc1S2` (configuration not stated), the IC50 was 23.3 µM.

For `CCCN1CCC(NC(=O)c2ccc3c(c2)NC(=O)c2ccccc2S3)C1` (configuration not stated), the IC50 is > 80 µM (inactive).

Consider `CCN1CCCCC1CNC(=O)c1ccc2c(c1)NC(=O)c1ccccc1S2` (configuration not stated), for which the IC50 is > 80 µM (inactive).

With `CCN1CCC[C@@H]1CNC(=O)c1ccc2c(c1)NC(=O)c1ccccc1N2`, the IC50 is > 80 µM (inactive).

Consider `CCN1CCC(NC(=O)c2ccc3c(c2)NC(=O)c2ccccc2S3)C1` (configuration not stated), for which the IC50 was > 80 µM (inactive).

Consider `CCCN1CCC[C@@H]1CNC(=O)c1ccc2c(c1)NC(=O)c1ccccc1S2`, for which the IC50 is 11.4 µM.

Regarding `CCCN1CCCCC1CNC(=O)c1ccc2c(c1)NC(=O)c1ccccc1S2` (configuration not stated), the IC50 was 62.6 µM.

For the compound `CCCCN1CCCC1CNC(=O)c1ccc2c(c1)NC(=O)c1ccccc1S2` (configuration not stated), the IC50 is 18.5 µM.

On to `CN1CCCCC1CNC(=O)c1ccc2c(c1)NC(=O)c1ccccc1S2` (configuration not stated), for which the IC50 is 71.4 µM.

On to `CCN1CCC[C@@H]1CNC(=O)c1ccc2c(c1)NC(=O)c1cc(C)ccc1S2`, for which the IC50 is 24.4 µM.

As to `CCN1CCC[C@@H]1CNC(=O)c1ccc2c(c1)NC(=O)c1cccc(C)c1S2`, the concentration for half-maximal inhibition (IC50) was 0.212 µM.

Turning to `CN1CCC(NC(=O)c2ccc3c(c2)NC(=O)c2ccccc2S3)C1` (configuration not stated), the IC50 was > 80 µM (inactive).

For the compound `CCN1CCC[C@@H]1CNC(=O)c1ccc2c(c1)NC(=O)c1cc(F)ccc1S2`, the IC50 was 49.1 µM.
